Data published in ChEMBL document CHEMBL2093137, “WHO-TDR NTD Screening”.
Values after ≈ are worked out from the molar mass of the structure shown.

What was measured:
Brugia malayi = assay: WHO-TDR: Lymphatic Filariasis; assay type: functional; set-up: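 tested at 10 µM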
In short: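 In a whole-organism assay, Brugia malayi microfilariae were screened against a diverse Life Chemicals library that had been filtered for drug-likeness and reactive groups. That library comprised 10,000 compounds. Activity is expressed as percent inhibition and as IC50.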

Trypanosoma cruzi = assay: WHO-TDR: Chagas disease; assay type: functional, organism-based, Homo sapiens; conditions: MRC5
In short: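 Following previously published standard procedures, with a reference drug as positive control, a whole-organism assay was run on Trypanosoma cruzi Tulahuen CL2 beta-galactosidase strain amastigotes inside MRC-5SV2 human lung fibroblast host cells. The 10,000 compounds tested formed a diverse Life Chemicals library filtered for drug-likeness and reactive groups. Results are expressed as IC50 for antiparasitic potency.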

[1] = test system: Trypanosoma brucei brucei; assay: WHO-TDR: Human African Trypanosomiasis (HAT); assay type: functional, organism-based; conditions: Squib-427
In short: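 Bloodstream forms of the Trypanosoma brucei Squib 427 strain were tested in a whole-organism screen with a diverse library from Life Chemicals of 10,000 compounds. Before screening, the library was filtered for drug-likeness and for reactive groups. The assay used previously published standard procedures and included reference drugs as positive controls. Potency against the parasite is expressed as IC50.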

Onchocerca ochengi = assay: WHO-TDR: Onchocerciasis; assay type: functional; set-up: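 at 12.5 µM on microfilariae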
In short: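 Microfilariae of Onchocerca ochengi or Onchocerca lienalis, animal pathogens standing in for the human parasite, were exposed to compounds in a whole-organism screen. The compounds came from a 10,000-compound diverse Life Chemicals library filtered for drug-likeness and reactive groups. Results are expressed as percent inhibition and IC50.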

Leishmania infantum = assay: WHO-TDR: Leishmaniasis; assay type: functional, organism-based, Mus musculus; conditions: Macrophage
In short: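 Following previously published standard procedures, a whole-organism screen was run on Leishmania infantum MHOM/MA(BE)/67 amastigotes within murine peritoneal macrophages, with a reference drug as positive control. The 10,000 compounds tested formed a diverse Life Chemicals library filtered for drug-likeness and reactive groups. Potency against the parasite is reported as IC50.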

[2] = WHO-TDR: Cytotoxicity; assay type: toxicity, cell-based; conditions: human, MRC5 cells
Plasmodium falciparum K1 = assay: WHO-TDR: Malaria; assay type: functional, organism-based, Homo sapiens; conditions: Erythrocyte
In short: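 Following previously published standard procedures, with a reference drug serving as positive control, compounds were tested on the Plasmodium falciparum K1 strain inside human red blood cells. The 10,000-compound diverse set came from Life Chemicals after filtering for drug-likeness and reactive groups. Potency against the parasite appears as IC50.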

Compound | % Inhibition (Brugia malayi) | IC50 (Trypanosoma cruzi) | IC50 [1] | % Inhibition (Onchocerca ochengi) | IC50 (Leishmania infantum) | IC50 [2] | IC50 (Plasmodium falciparum K1)
CCCCOc1ccc(C(=O)N2CCN(c3cc(OC)nc(OC)n3)CC2)cc1 | 0% | > 12 µg/mL | > 12 µg/mL | 100% | > 12 µg/mL | > 12 µg/mL | > 12 µg/mL
COc1cc(N2CCN(C(=O)Nc3cccc(Cl)c3)CC2)nc(OC)n1 | 0% | > 11.3 µg/mL | > 11.3 µg/mL | 100% | > 11.3 µg/mL | > 11.3 µg/mL | > 11.3 µg/mL
Cc1nc2sc(C)c(C)n2c(=O)c1NC(=O)CC(c1ccccc1)c1ccccc1 | 0% | > 12.5 µg/mL | > 12.5 µg/mL | 100% | > 12.5 µg/mL | > 12.5 µg/mL | > 12.5 µg/mL
CCOc1ncccc1C(=O)Nc1c(C)nc2sc(C)c(C)n2c1=O | 0% | > 10.8 µg/mL | > 10.8 µg/mL | 0% | 0.348 µg/mL (≈ 0.971 µM) | > 10.8 µg/mL | > 10.8 µg/mL
Cc1cc(=O)n2c(-c3cccc(NC(=O)Nc4ccc(F)cc4)c3)csc2n1 | 0% | > 11.8 µg/mL | > 11.8 µg/mL | 0% | 0.383 µg/mL (≈ 0.971 µM) | > 11.8 µg/mL | > 11.8 µg/mL
COc1ccc(NC(=O)Nc2cccc(-c3csc4nc(C)cc(=O)n34)c2)cc1 | 0% | > 12.2 µg/mL | 4.04 µg/mL (≈ 9.95 µM) | 0% | 0.395 µg/mL (≈ 0.972 µM) | > 12.2 µg/mL | > 12.2 µg/mL
Cc1nc2scc(-c3cccc(NC(=O)NC4CCCCC4)c3)n2c(=O)c1C | 0% | 3.54 µg/mL (≈ 8.93 µM) | 4.05 µg/mL (≈ 10.2 µM) | 100% | > 11.9 µg/mL | > 11.9 µg/mL | > 11.9 µg/mL
Cc1nc2scc(-c3cccc(NS(C)(=O)=O)c3)n2c(=O)c1C | 0% | > 10.5 µg/mL | > 10.5 µg/mL | 100% | > 10.5 µg/mL | > 10.5 µg/mL | > 10.5 µg/mL
Cc1noc(C)c1S(=O)(=O)Nc1cccc(-c2csc3nc(C)c(C)c(=O)n23)c1 | 0% | > 12.9 µg/mL | > 12.9 µg/mL | 0% | 0.418 µg/mL (≈ 0.971 µM) | > 12.9 µg/mL | > 12.9 µg/mL
COc1ccc(CC(=O)Nc2ccc(SC)nn2)cc1 | 0% | > 8.68 µg/mL | > 8.68 µg/mL | 100% | > 8.68 µg/mL | > 8.68 µg/mL | > 8.68 µg/mL
COc1ccc(C(=O)Nc2ccc(SCC(=O)N3CCCC3)nn2)c(OC)c1 | 0% | > 12.1 µg/mL | > 12.1 µg/mL | 100% | > 12.1 µg/mL | > 12.1 µg/mL | > 12.1 µg/mL
O=C(CCc1csc(NC(=O)c2ccco2)n1)NCCc1c[nH]c2ccccc12 | 0% | 5.75 µg/mL (≈ 14.1 µM) | > 12.3 µg/mL | 100% | > 12.3 µg/mL | 3.18 µg/mL (≈ 7.78 µM) | > 12.3 µg/mL
COc1ccccc1CNC(=O)CCc1csc(NC(=O)c2ccc(F)cc2)n1 | 0% | > 12.4 µg/mL | > 12.4 µg/mL | 100% | > 12.4 µg/mL | > 12.4 µg/mL | > 12.4 µg/mL
COc1ccccc1CCNC(=O)CCc1csc(NC(=O)c2cccs2)n1 | 0% | 3.8 µg/mL (≈ 9.15 µM) | 4.19 µg/mL (≈ 10.1 µM) | 100% | 5.26 µg/mL (≈ 12.7 µM) | 5.79 µg/mL (≈ 13.9 µM) | > 12.5 µg/mL
CSc1ccccc1NC(=O)CCc1csc(NC(=O)c2cccs2)n1 | 0% | 5.38 µg/mL (≈ 13.3 µM) | 4.15 µg/mL (≈ 10.3 µM) | 100% | 12.1 µg/mL (≈ 30 µM) | > 12.1 µg/mL | > 12.1 µg/mL
O=C(CCc1csc(NC(=O)c2cccs2)n1)Nc1nc2ccccc2s1 | 0% | > 12.4 µg/mL | > 12.4 µg/mL | 100% | 4.03 µg/mL (≈ 9.71 µM) | > 12.4 µg/mL | > 12.4 µg/mL
O=C(CCc1csc(NC(=O)c2ccco2)n1)Nc1ccc(Cl)cc1 | 0% | 3.67 µg/mL (≈ 9.77 µM) | > 11.3 µg/mL | 100% | > 11.3 µg/mL | > 11.3 µg/mL | > 11.3 µg/mL
Cc1cccc2sc(NC(=O)CCc3csc(NC(=O)c4ccco4)n3)nc12 | 0% | > 12.4 µg/mL | > 12.4 µg/mL | 100% | 0.843 µg/mL (≈ 2.04 µM) | > 12.4 µg/mL | > 12.4 µg/mL
